Columns and labels:
MS2 coat protein [1] = experiment: apparent Kd, MS2 coat protein; higher = weaker binding; RNA-MaP array; theophylline 2 mM where present
Method in brief: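 Apparent Kd: the median of filtered binding-curve fits from single clusters. Designs were transcribed on Illumina sequencing-chip clusters by stalled E. coli RNA polymerase and titrated with SNAP-549-labelled MS2 coat protein from 0.7 or 1.5 nM, doubling to 3 µM, in 100 mM Tris-HCl pH 7.5, 80 mM KCl, 4 mM MgCl2, BSA, DTT, yeast tRNA and Tween-20. Each series ran without and then with constant ligand, and green signal was normalised to red-channel RNA signal and control-cluster median Fmax.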

MS2 coat protein [2] = experiment: apparent Kd, MS2 coat protein; higher = weaker binding; RNA-MaP array
Method in brief: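 Incubations were done at room temperature with fluorescently labeled MS2 coat protein at 1.5 nM to 3 μM and designed RNAs transcribed on an Illumina sequencing chip from sequenced DNA templates, with or without input ligand. Apparent Kd is the median of binding curves fitted for each cluster. Designs with fewer than 10 measured clusters were excluded.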

[3] = designed as: OFF switch for theophylline, no ligand
[4] = ligand present: theophylline, designed as: OFF switch for theophylline
[5] = designed as: ON switch for theophylline, no ligand
[6] = ligand present: theophylline, designed as: ON switch for theophylline
[7] = designed as: ON switch for flavin mononucleotide, no ligand
[8] = ligand present: flavin mononucleotide, designed as: ON switch for flavin mononucleotide

Row | Sequence | apparent Kd (MS2 coat protein [1]; [3]) [nM] | apparent Kd (MS2 coat protein [1]; [4]) [nM] | apparent Kd (MS2 coat protein [1]; [5]) [nM] | apparent Kd (MS2 coat protein [1]; [6]) [nM] | further results
1 | GAGCUGAUGUAGAGCGAAUAUUCGAGAGAUACCAGUACAGAAAUGUACCCUUGGCAGCUCAACUUUACAUGAGGAUCACCCAUGU | 13.7 | 25 | – | – | –
2 | UGACAUUGCUCAGAUACCAGACAUGAGGAUCACCCAUGUACCAAGAAAGUACAAUAAAAUGUCCCUUGGCAGCUGAGCAAUGUCU | 66.8 | 487 | – | – | –
3 | UAUACAUGAGGAUCACCCAUGUGCCAUGAUACCAGACAUGAAAAUGUCCCUUGGCAGCAUGGUGAUUGUAUAGCGGGAAACCCGA | – | – | 160 | 196 | –
4 | UCGUGUAUAUCGGAUACCAGUGAAAUCGAUACAUGAGGAUCACCCAUGUGAGUUGAUGUACACCCUUGGCAGCUGUAUAUAUCUA | – | – | 16.2 | 12.4 | –
5 | AGCAUGUUAUCAGAUACCAGACAUCUUUUAAUACAUAUUACAUGAGGAUCACCCAUGUUGGUCCCUUGGCAGCUGAAAUAUUUCA | – | – | 256 | 80.5 | –
6 | ACUAGUUGUGCAGAUACCAGACAUGAGGAUCACCCAUGUUUGGGAUCUAAUGAUCAUCUUGUCCCUUGGCAGCUGUACAUCUAGA | 78.5 | 33.9 | – | – | –
7 | CUGGCAGGAUGAUCCGCUGUCAGGGCUGAUACCAGCCACGAAAGUGGCCCUUGGCAGCAGCAAACAUGAGGAUCACCCAUGUAAA | – | – | 144 | 266 | –
8 | ACGACGCAUACAGAUACCAGUAGAACAUGAGGAUCACCCAUGUCUGAGGCGCUCCGCCACUGCCCUUGGCAGCUGUAUGCGUCAG | – | – | 9.7 | 14.2 | –
9 | GGCGGACUUAUAGAUACCAGCACAUGAGGAUCACCCAUGUUUGGUCGCACCUCAGUCCUGUGCCCUUGGCAGCUAUGAUAGAUUU | 17.3 | 95.1 | – | – | –
10 | UGACGAUACCUGGAUACCAGCGACAUGAGGAUCACCCAUGUAUGAGGAUCAGCCAUGUUAUGCCCUUGGCAGCCACGAAGGUCUU | 33 | 224 | – | – | –
11 | UUUGAUAGGACAGAUACCAGCGUGUUAUAGAACAUGAGGAUCACCCAUGUAGUGAUCAAGCGCCCUUGGCAGCUGGUUUGUUAGG | – | – | 229 | 395 | –
12 | UCUGGGUCCGCAAGGACCUGGAGUUGCGAUACCAGCACGGUAACGUGCCCUUGGCAGCGCACAUGAGGAUCACCCAUGUGGUGUU | 261 | 436 | – | – | –
13 | AUCUCGUUCAAUAUACCGCCUUGACUAGAUACCAGCAUGGACCCAUGCCCUUGGCAGCUGGACAUGAGGAUCACCCAUGUUUCAG | – | – | 12.4 | 14.6 | –
14 | CGAUGAUCGAGGGAUACCAGAAAUGGUAUUCCUUUAUUUCUUACAUGAGGAUCACCCAUGUUCCCUUGGCAGCUUUUGAUCAUCG | 86.5 | 149 | – | – | –
15 | AUGUCGUUGAAUACAGCGGCAUGGAGUGAUACCAGAAUGAUCAAAUUCCCUUGGCAGCAUCACAUGAGGAUCACCCAUGUUCGAU | – | – | 29.1 | 34.3 | –
16 | AAUGAACAUGAGGAUCACCCAUGUCGUGAUACCAGCCGUAAGAGUGGCCCUUGGCAGCGCCAUGAGGACAACAACAUACAUGAGG | – | – | 24.3 | 27 | –
17 | AGCCCAUUACAUGAGGAUCACCCAUGUGAUACCAGUCAGGAAACUGACCCUUGGCAGCGCAUGAGGAUCACCCAUGCGCUGGGCA | 12 | 11.4 | – | – | –
18 | UGUAACAUGAGGAUCACCCAUGUGAGUGAUACCAGAUUAGUAGUAGUCCCUUGGCAGCACAUUGGGCGAGUGUAUAGUCUAUGCG | – | – | 171 | 118 | –
19 | UAAUAAAUAAGUGAUACCAGCGAGAAAACAUGAGGAUCACCCAUGUUCGCCCAUGUUAAGCGCCCUUGGCAGCACAAAUAUAAAA | 26.1 | 84.9 | – | – | –
20 | AUAACAUGAGGAUCACCCAUGUAAGCAGAUACCAGCUAGGAAACUAGCCCUUGGCAGCUGCAAUCAUGGGUGUGGUAUCUGCUAA | 28.2 | 39.7 | – | – | –
21 | AGCCCUGUGCUAGAUACCAGCUACAUGAGGAUCACCCAUGUGCGUCAGAAAUGACUGUGUAGCCCUUGGCAGCUAAAUGCAUGUA | 11.8 | 28 | – | – | –
22 | GUUGCACAUGAGGAUCACCCAUGUUUGGAUACCAGUCUCUGUAAUGACCCUUGGCAGCCACCAUAGACGCUUGAGUAGAGCCUGA | – | – | – | – | apparent Kd (MS2 coat protein [2]; [5]): 15 nM; apparent Kd (MS2 coat protein [2]; [6]): 16 nM
23 | GAUCCCACGAAGAAGGUCAGAUUUAGAUUACUUGAAGGAUAUUCACAUGAGGAUCACCCAUGUCCCGGCGCGGACUAGCCGAAU | – | – | – | – | apparent Kd (MS2 coat protein [2]; designed as: OFF switch for flavin mononucleotide, no ligand): 107 nM; apparent Kd (MS2 coat protein [2]; ligand present: flavin mononucleotide, designed as: OFF switch for flavin mononucleotide): 235 nM
24 | AUCGCGACCCAGAAGGGAAGUCGGUGAAGCGGUUCAGGAUAUGGGCAGAGGACAUGAGGAUCACCCAUGUGCAUGUAUUCGGCA | – | – | – | – | apparent Kd (MS2 coat protein [2]; [7]): 17.2 nM; apparent Kd (MS2 coat protein [2]; [8]): 13.7 nM
25 | GUAAGACAAGGCAAGGAUAUGCCCUAAUGGACAUGAGGAUCACCCAUGUGGUUGCAUAAUCAAAAGCAGAAGGUGCUACAACACGG | – | – | – | – | apparent Kd (MS2 coat protein [2]; [7]): 48.3 nM; apparent Kd (MS2 coat protein [2]; [8]): 38.8 nM
26 | UGCCUAUACCGAGGAUAUUACGUCAGAUGUGUGUAAGAAGGCGGGUUCCGAUCAACAUGAGGAUCACCCAUGUAUCUUUACGGC | – | – | – | – | apparent Kd (MS2 coat protein [2]; [7]): 24.5 nM; apparent Kd (MS2 coat protein [2]; [8]): 8.72 nM
